Data reported in ChEMBL document CHEMBL1136796 (J Med Chem, 2003).
Values belong to the compound of their own block, whether it stands above or below them.

Assays:
K562 = assay: In vitro inhibitory concentration against human chronic myelogenous leukemia K562 cell growth; format: functional, cell-based
Tubulin [1] = target: T1, Tubulin (Sus scrofa, UniProt P02554+P02550); assay: In vitro inhibition of maximum porcine tubulin assembly rate after 20 min at 37 degrees C; format: functional
LT12 tumor cell line [2] = assay: Antiproliferative activity against LT12 phenotype LT12 MDR tumor cell line; format: functional, cell-based; settings: Rattus norvegicus
L1210 [3] = assay: Antiproliferative activity against L1210 phenotype L1210 VCR tumor cell line; format: functional, cell-based; settings: Mus musculus
L1210 [4] = assay: Antiproliferative activity against L1210 tumor cell line; format: functional, cell-based; settings: Mus musculus
P388/ADR = assay: Antiproliferative activity against P388 phenotype P388 ADR tumor cell line; format: functional, cell-based; settings: Mus musculus
LT12 tumor cell line [5] = assay: Antiproliferative activity against LT12 tumor cell line; format: functional, cell-based; settings: Rattus norvegicus
P388 (Mus musculus) = assay: Antiproliferative activity against P388 tumor cell line
Sus scrofa [6] = organism: Sus scrofa; assay: In vitro inhibitory concentration against tubulin assembly; format: functional
NCI-H460 [7] = assay: Tested for induction of cellular death in Human lung H-460 tumor cell line in Propidium Iodide Monolayer Assay; format: functional, cell-based
Summary of the method: (§1)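 Propidium iodide monolayer assay: cells seeded at 1 × 10^5 or 5 × 10^4 cells/mL, 24 h recovery, drug in triplicate for 3–6 days by doubling time; PI 25 μg/mL added, fluorescence (ex 530/em 620 nm) read before and after freezing at −18 °C for 24 h; viable cells from the difference; % T/C versus concentration.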

MAXF401 cell line = assay: Tested for induction of cellular death in Human breast 401NL tumor cell line in Propidium Iodide Monolayer Assay; format: functional, cell-based; summary of the method: as §1
MCF7 = assay: Tested for induction of cellular death in Human breast MCF-7 tumor cell line in Propidium Iodide Monolayer Assay; format: functional, cell-based; summary of the method: as §1
LXFL 529 = assay: Tested for induction of cellular death in Human lung LXF 529L tumor cell line in Propidium Iodide Monolayer Assay; format: functional, cell-based; summary of the method: as §1
[8] = system: Lung LXF 629L tumor cell line; assay: Tested for induction of cellular death in Human lung LXF 629L tumor cell line in Propidium Iodide Monolayer Assay; format: functional, cell-based; summary of the method: as §1
SF-268 [9] = assay: Tested for induction of cellular death in Human ZNS SF-268 tumor cell line in Propidium Iodide Monolayer Assay; format: functional, cell-based; summary of the method: as §1
RXF 944 = assay: Tested for induction of cellular death in Human renal RXF 944L tumor cell line in Propidium Iodide Monolayer Assay; format: functional, cell-based; summary of the method: as §1
KB = assay: Cytotoxic activity against cellular metabolic activity of Cervix KB/HeLa tumor cell line using XTT proliferation assay after incubation with the compound for 48 h; format: functional, cell-based; settings: Homo sapiens
SF-268 [10] = assay: Cytotoxic activity against cellular metabolic activity of Glioma SF-268 tumor cell line using XTT proliferation assay after incubation with the compound for 48 h; format: functional, cell-based; settings: Homo sapiens, SF-268, 48 h
RKO [11] = assay: Cytotoxic activity against human colon adenocarcinoma RKO cells with ectopic inducible expression of cyclin-dependent kinase inhibitor p27kip1; format: functional, cell-based
RKO [12] = assay: Cytotoxic activity against human colon adenocarcinoma RKO cells without ectopic inducible expression of cyclin-dependent kinase inhibitor p27kip1; format: functional, cell-based
SK-OV-3 = assay: Cytotoxic activity against cellular metabolic activity of Ovary SKOV3 tumor cell line using XTT proliferation assay after incubation with the compound for 48 h; format: functional, cell-based; settings: Homo sapiens, SK-OV-3, 48 h
Sus scrofa [13] = organism: Sus scrofa; assay: Concentration required to inhibit Microtubule assembly compared to colchicine using EM studies; format: functional
Tubulin [14] = target: T1, Tubulin; assay: In vitro inhibitory concentration required to displace [3H]colchicine from its binding site on Tubulin; format: protein assay
Summary of the method: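 Streptavidin-coated yttrium SPA beads were then added and bound radioactivity measured by scintillation counting. IC50 was derived by nonlinear regression.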

NCI-H460 [15] = assay: Cytotoxic activity against cellular metabolic activity of Lung NCI-H460 tumor cell line using XTT proliferation assay after incubation with the compound for 48 h; format: functional, cell-based; settings: Homo sapiens, NCI-H460, 48 h
Summary of the method: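 NCI-H460 human lung tumor cells seeded at 1 × 10^3 cells/well in microtiter plates and exposed to a range of compound concentrations for 48 h. Proliferation read as cellular metabolic activity by XTT. At least two replicates (n = 2); IC50 obtained from dose–response curves by nonlinear regression.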

HeLa (Homo sapiens) = assay: Effective concentration required to arrest propidium iodide stained KB/HeLa cells in G2/M phase

SMILES: COc1cc(C=C2c3ccccc3C(=O)c3ccccc32)cc(OC)c1OC
IC50 (K562): 4000 nM
IC50 (Tubulin [1]): 10000 nM

SMILES: CC[C@]1(O)C[C@@H]2CN(CCc3c([nH]c4ccccc34)[C@@](C(=O)OC)(c3cc4c(cc3OC)N(C)[C@H]3[C@@](O)(C(N)=O)[C@H](O)[C@]5(CC)C=CCN6CC[C@]43[C@@H]65)C2)C1 [VINDESINE]
IC50 (LT12 tumor cell line [2]): 260 nM
IC50 (L1210 [3]): > 5000 nM
IC50 (L1210 [4]): 20 nM
IC50 (P388/ADR): 1100 nM
IC50 (LT12 tumor cell line [5]): 1 nM
IC50 (P388 (Mus musculus)): 10 nM

SMILES: COc1ccc(/C=C\c2cc(OC)c(OC)c(OC)c2)cc1O [COMBRETASTATIN A4]
IC50 (K562): 20 nM

SMILES: COc1cccc2c1C(=O)c1c(O)c3c(c(O)c1C2=O)C[C@@](O)(C(=O)CO)C[C@@H]3O[C@H]1C[C@H](N)[C@H](O)[C@H](C)O1 [DOXORUBICIN]
IC50 (NCI-H460 [7]): 1720 nM
IC50 (MAXF401 cell line): 10 nM
IC50 (LXFL 529): 30 nM
IC50 [8]: 70 nM
IC50 (RXF 944): 60 nM
IC50 (K562): 10 nM

SMILES: COc1ccc(CC2c3ccccc3C(=O)c3ccccc32)cc1OC
IC50 (K562): 62000 nM
IC50 (Tubulin [1]): > 10000 nM

SMILES: O=C1c2ccccc2C(=Cc2ccc3c(c2)OCO3)c2ccccc21
IC50 (K562): 900 nM

SMILES: COC(=O)Nc1nc2cc(C(=O)c3cccs3)ccc2[nH]1 [NOCODAZOLE]
IC50 (KB): 140 nM
IC50 (SF-268 [10]): 300 nM
IC50 (RKO [11]): > 10000 nM
IC50 (RKO [12]): 110 nM
IC50 (LT12 tumor cell line [2]): 50 nM
IC50 (L1210 [3]): 70 nM
IC50 (L1210 [4]): 60 nM
IC50 (SK-OV-3): 170 nM
IC50 (P388/ADR): 50 nM
IC50 (NCI-H460 [15]): 150 nM
IC50 (LT12 tumor cell line [5]): 300 nM
IC50 (P388 (Mus musculus)): 70 nM
EC50 (HeLa (Homo sapiens)): 82 nM

SMILES: COc1ccc(CC2c3ccccc3C(=O)c3ccccc32)cc1OC(=O)c1ccccc1
IC50 (Tubulin [1]): > 10000 nM

SMILES: O=C1c2ccccc2C(=Cc2ccccc2)c2ccccc21
IC50 (K562): 2000 nM
IC50 (Tubulin [1]): 4400 nM

SMILES: COc1cc(CC2c3ccccc3C(=O)c3ccccc32)cc(OC)c1
IC50 (Tubulin [1]): 10000 nM

Continued, in another order:

IC50 (K562): 600 nM
IC50 (Tubulin [1]): > 10000 nM
SMILES: COc1cc(C=C2c3ccccc3C(=O)c3ccccc32)cc(OC)c1

IC50 (K562): 70 nM
IC50 (Tubulin [1]): 1200 nM
IC50 (Sus scrofa [6]): 1200 nM
SMILES: COc1ccc(C=C2c3ccccc3C(=O)c3ccccc32)c(O)c1

IC50 (K562): 60 nM
IC50 (Tubulin [1]): 1800 nM
SMILES: O=C1c2ccccc2C(=Cc2ccc(O)c(O)c2)c2ccccc21
IC50 (NCI-H460 [7]): < 10 nM
IC50 (MAXF401 cell line): 210 nM
IC50 (MCF7): 40 nM
IC50 (LXFL 529): 1620 nM
IC50 [8]: 260 nM
IC50 (SF-268 [9]): 1160 nM
IC50 (RXF 944): 30 nM

IC50 (K562): 1400 nM
IC50 (Tubulin [1]): 630 nM
IC50 (Sus scrofa [6]): < 1000 nM
SMILES: COc1cc(C=C2c3ccccc3C(=O)c3ccccc32)ccc1O
IC50 (NCI-H460 [7]): 2360 nM
IC50 (MAXF401 cell line): 1510 nM
IC50 (MCF7): 2520 nM
IC50 (LXFL 529): 3230 nM
IC50 [8]: 2070 nM
IC50 (SF-268 [9]): 2970 nM
IC50 (RXF 944): 2830 nM

IC50 (K562): 800 nM
IC50 (Tubulin [1]): 2500 nM
SMILES: O=C1c2ccccc2C(=Cc2ccc(O)cc2)c2ccccc21

IC50 (K562): 800 nM
IC50 (Tubulin [1]): 910 nM
SMILES: Cc1cc(C=C2c3ccccc3C(=O)c3ccccc32)cc(C)c1O

IC50 (K562): 730 nM
IC50 (Tubulin [1]): 910 nM
IC50 (Sus scrofa [6]): < 1000 nM
SMILES: COc1cccc(C=C2c3ccccc3C(=O)c3ccccc32)c1O
IC50 (NCI-H460 [7]): 3330 nM
IC50 (MAXF401 cell line): 20 nM
IC50 (MCF7): 800 nM
IC50 (LXFL 529): 4450 nM
IC50 [8]: 2020 nM
IC50 (SF-268 [9]): 980 nM
IC50 (RXF 944): 360 nM

IC50 (LT12 tumor cell line [2]): 190 nM
IC50 (K562): 20 nM
IC50 (L1210 [3]): 130 nM
IC50 (L1210 [4]): 140 nM
IC50 (P388/ADR): 260 nM
IC50 (Sus scrofa [13]): 700 nM
IC50 (Tubulin [1]): 670 nM
IC50 (Sus scrofa [6]): 670 nM
IC50 (Tubulin [14]): 370 nM
IC50 (LT12 tumor cell line [5]): 320 nM
IC50 (P388 (Mus musculus)): 160 nM
EC50 (HeLa (Homo sapiens)): 206 nM
SMILES: COc1ccc(C=C2c3ccccc3C(=O)c3ccccc32)cc1O
IC50 (KB): 90 nM
IC50 (SF-268 [10]): 50 nM
IC50 (NCI-H460 [7]): < 10 nM
IC50 (MAXF401 cell line): < 10 nM
IC50 (MCF7): < 10 nM
IC50 (LXFL 529): 520 nM
IC50 [8]: < 10 nM
IC50 (SF-268 [9]): 30 nM
IC50 (RKO [11]): > 9000 nM
IC50 (RKO [12]): 60 nM
IC50 (RXF 944): < 10 nM
IC50 (SK-OV-3): 50 nM
IC50 (NCI-H460 [15]): 70 nM

IC50 (K562): 20000 nM
IC50 (Tubulin [1]): > 10000 nM
SMILES: O=C1c2ccccc2C(=Cc2cc(O)c(O)c(O)c2)c2ccccc21
